The source made the active and inactive calls.
Columns and labels:
[1] = Passive membrane permeability of the compound in phosphate buffered saline assessed as mass retention of the compound at 200 uM incubated for 5 hrs by PAMPA assay based HPLC analysis; format: ADME
Method in brief: (§1)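 Precoated trilayer PAMPA, 5 h incubation. Acceptor and donor concentrations measured after 5 h. Permeability and mass retention calculated by a literature method.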

[2] = target: Genome polyprotein (dengue virus type 2) (UniProt P29990); test: Inhibition of NS2B-NS3 protease in DENV2proHeLa system assessed as inhibition of luciferase signal at 12.5 uM incubated for 24 hrs by luciferase reporter gene assay; format: cell-based; settings: HeLa
Method in brief: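 Stable DENV2proHeLa cells seeded at 2 × 10⁴/well and dosed immediately, then incubated 24 h at 37 °C. Cells lysed 15 min at room temperature. Luciferase read with coelenterazine (2.75 μM in PBS) injection, luminescence 5 s. Triplicates; percent inhibition calculated relative to untreated control; background from cell-free wells.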

[3] = Passive membrane permeability of the compound in phosphate buffered saline assessed as concentration of the compound in donor plate at 200 uM incubated for 5 hrs by PAMPA assay based HPLC analysis; format: ADME; method in brief: as §1
Huh-7 [4] = test: Cytotoxicity against human Huh-7 cells assessed as reduction in cell viability at 12.5 uM incubated for 48 hrs by CellTiter-Blue assay; format: cell-based; settings: huh-7, 48 h
Method in brief: (§2)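 Viability by CellTiter-Blue in HeLa or Huh-7 cells exposed to compound dilutions. Plates run in parallel with the reporter assay (HeLa) or the virus titer assay (Huh-7).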

Trypsin (Homo sapiens) = Trypsin (Homo sapiens) (UniProt P07477+P07478+P35030); test: Inhibition of trypsin (unknown origin) using Boc-Val-Pro-Arg-AMC as substrate at 50 uM preincubated with enzyme for 15 mins followed by substrate addition and measured for 15 mins by fluorimetric assay; format: protein assay; settings: time 30.0 min
[5] = Selectivity index, ratio of CC50 for human HeLa cells to EC50 for inhibition of NS2B-NS3 protease in DENV2proHeLa system; format: toxicity; settings: read-out: Ratio CC50/EC50
[6] = target: Prothrombin (Homo sapiens) (UniProt P00734); test: Inhibition of thrombin in human plasma using Boc-Val-Pro-Arg-AMC as substrate at 25 uM preincubated with enzyme for 15 mins followed by substrate addition and measured for 15 mins by fluorimetric assay; format: cell-free; settings: time 30.0 min
Genome polyprotein [7] = target: T1, Genome polyprotein (dengue virus type 2, UniProt P29990); test: Competitive inhibition of DENV2 NS2B-NS3 protease expressed in Escherichia coli BL21 lambda(DE3) using FRET substrate preincubated with enzyme for 15 mins followed by substrate addition for 15 mins by Michaelis-Menten based analysis
Genome polyprotein [8] = target: T1, Genome polyprotein; test: Competitive inhibition of DENV2 NS2B-NS3 protease expressed in Escherichia coli BL21 lambda(DE3) using FRET substrate preincubated with enzyme for 15 mins followed by varying concentrations of substrate addition for 15 mins by Cheng-Prusoff plot analysis
dengue virus type 2 [9] = test: (§3) Antiviral activity against DENV2 infected in human Huh7 cells assessed as reduction in virus titer in cell supernatant by measuring inhibition of plaque formation using VeroE6 cells preincubated with viral infected Huh7 cells for 48 hrs and measured following infection of VeroE6 cells with supernatants for 7 days by plaque assay based crystal violet staining analysis; format: functional, organism-based, Huh-7; settings: for EC50: Huh-7; for EC90: Huh-7, 216 h, time 9 day
Method in brief: (§4)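 Huh-7 cells seeded at 1 × 10⁴/well and incubated overnight. Infected with DENV-2 at MOI 1 for 2 h, then medium changed and compound added. […] Pooled supernatants titred by plaque assay on VeroE6 cells: 10⁻¹ to 10⁻⁶ dilutions, 1 h infection, 7 days, formaldehyde fix, crystal violet.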

[10] = Passive membrane permeability of the compound in phosphate buffered saline assessed as concentration of the compound in acceptor plate at 200 uM incubated for 5 hrs by PAMPA assay based HPLC analysis; format: ADME; method in brief: as §1
[11] = Passive membrane permeability of the compound in phosphate buffered saline at 200 uM incubated for 5 hrs by PAMPA assay based HPLC analysis; format: ADME; settings: for Papp at 5 h, 200 µM: PAMPA, read-out: permeability; method in brief: as §1
[12] = target: Genome polyprotein (dengue virus type 2) (UniProt P29990); test: Competitive inhibition of DENV2 NS2B-NS3 protease expressed in Escherichia coli BL21 lambda(DE3) assessed as increase in Km without change in Vmax using FRET substrate preincubated with enzyme for 15 mins followed by substrate addition for 15 mins by Michaelis-Menten based analysis; settings: time 30.0 min
[13] = Stability of the compound assessed as bovine pancreas trypsin-mediated parent compound depletion at 0.1 mg/ml incubated for 120 mins by HPLC analysis; format: ADME, Bos taurus; settings: cattle; for metabolised at 2 h, 0.1 mg/ml: bovine pancreas trypsin, read-out: Drug degradation
Method in brief: (§5)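 Compound incubated with α-chymotrypsin or bovine trypsin in buffer for 120 min at 37 °C; parent compound depletion monitored.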

[14] = Stability of the compound assessed as bovine pancreas alphachymotrypsin-mediated parent compound depletion by measuring parent compound remaining at 0.1 mg/ml incubated for 120 mins by HPLC analysis; format: ADME, Bos taurus; settings: cattle, bovine pancreas alpha-chymotrypsin, read-out: Stabilty; method in brief: as §5
Genome polyprotein [15] = target: T1, Genome polyprotein; test: Inhibition of NS2B-NS3 protease in DENV2proHeLa system assessed as inhibition of luciferase signal incubated for 24 hrs by luciferase reporter gene assay; format: cell-based, HeLa
Method in brief: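 HeLa cells stably carrying the reporter system, 2 × 10⁴ per well, given inhibitor at seeding and held 24 h at 37 °C. Cells lysed 15 min at room temperature. Luciferase read for 5 s after injecting coelenterazine (2.75 μM in PBS). Triplicate wells per concentration; percent inhibition taken against untreated cells. EC50/EC90 from 4-parameter dose-response fit, background from cell-free wells subtracted.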

[16] = target: Genome polyprotein (dengue virus type 2) (UniProt P29990); test: Inhibition of DENV2 NS2B-NS3 protease expressed in Escherichia coli BL21 lambda(DE3) using FRET substrate preincubated with enzyme for 15 mins in presence of detergent CHAPS followed by substrate addition for 15 mins by fluorescence based analysis; settings: time 30.0 min
[17] = Cytotoxicity against human HeLa cells assessed as reduction in cell viability incubated for 24 hrs by CellTiter-Blue assay; format: cell-based; method in brief: as §2
dengue virus type 2 [18] = test: as §3, with “VeroE6 cells at 12.5 uM preincubated with” for “VeroE6 cells preincubated with”; format: functional; settings: Huh-7, 216 h, time 9 day; method in brief: as §4
[19] = Stability of the compound assessed as bovine pancreas alphachymotrypsin-mediated parent compound depletion at 0.1 mg/ml incubated for 120 mins by HPLC analysis; format: ADME, Bos taurus; settings: cattle, bovine pancreas alpha-chymotrypsin, read-out: Drug degradation; method in brief: as §5
[20] = Half life in Sprague-Dawley rat liver microsomes at 100 uM incubated for 60 mins in presence of NADPH by HPLC analysis; format: ADME, Microsome
Method in brief: (§6)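 Rat liver microsomes; samples incubated 60 min at 37 °C, parent compound depletion monitored.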

[21] = Metabolic stability in Sprague-Dawley rat liver microsomes at 100 uM incubated for 60 mins in presence of NADPH by HPLC analysis; format: ADME, Microsome; settings: 1 h; method in brief: as §6
[22] = target: Genome polyprotein (dengue virus type 2) (UniProt P29990); test: Binding affinity to DENV2 NS2B-NS3 protease expressed in Escherichia coli BL21 lambda(DE3) assessed as quenching of fluorescence of tryptophan residue of the enzyme incubated for 1 hr by tryptophan fluorescence quenching assay; settings: dose 10-50 µM
Method in brief: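 Compound added to isolated DENV-2 protease; tryptophan fluorescence quenching monitored across concentrations. Aprotinin added as active-site competitor to test displacement.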

[23] = target: Genome polyprotein (dengue virus type 2) (UniProt P29990); test: Binding affinity to DENV2 NS2B-NS3 protease expressed in Escherichia coli BL21 lambda(DE3) assessed as quenching of fluorescence of tryptophan residue of the enzyme at 50 uM incubated for 1 hr in presence of aprotinin by tryptophan fluorescence quenching assay
dengue virus type 2 [24] = test: as §3, with “VeroE6 cells at 10 uM preincubated with” for “VeroE6 cells preincubated with”; format: functional; settings: Huh-7, 216 h, time 9 day
Huh-7 [25] = test: Cytotoxicity against human Huh-7 cells assessed as reduction in cell viability at 10 uM incubated for 48 hrs by CellTiter-Blue assay; format: cell-based; settings: huh-7, 48 h; method in brief: as §2
[26] = target: Genome polyprotein (West Nile virus) (UniProt P06935); test: Inhibition of WNV NS2B-NS3 protease expressed in Escherichia coli BL21 lambda(DE3) using FRET substrate preincubated with enzyme for 15 mins in presence of detergent CHAPS followed by substrate addition for 15 mins by fluorescence based analysis; settings: time 30.0 min
Sequence of Genome polyprotein (West Nile virus) (P06935 whole entry): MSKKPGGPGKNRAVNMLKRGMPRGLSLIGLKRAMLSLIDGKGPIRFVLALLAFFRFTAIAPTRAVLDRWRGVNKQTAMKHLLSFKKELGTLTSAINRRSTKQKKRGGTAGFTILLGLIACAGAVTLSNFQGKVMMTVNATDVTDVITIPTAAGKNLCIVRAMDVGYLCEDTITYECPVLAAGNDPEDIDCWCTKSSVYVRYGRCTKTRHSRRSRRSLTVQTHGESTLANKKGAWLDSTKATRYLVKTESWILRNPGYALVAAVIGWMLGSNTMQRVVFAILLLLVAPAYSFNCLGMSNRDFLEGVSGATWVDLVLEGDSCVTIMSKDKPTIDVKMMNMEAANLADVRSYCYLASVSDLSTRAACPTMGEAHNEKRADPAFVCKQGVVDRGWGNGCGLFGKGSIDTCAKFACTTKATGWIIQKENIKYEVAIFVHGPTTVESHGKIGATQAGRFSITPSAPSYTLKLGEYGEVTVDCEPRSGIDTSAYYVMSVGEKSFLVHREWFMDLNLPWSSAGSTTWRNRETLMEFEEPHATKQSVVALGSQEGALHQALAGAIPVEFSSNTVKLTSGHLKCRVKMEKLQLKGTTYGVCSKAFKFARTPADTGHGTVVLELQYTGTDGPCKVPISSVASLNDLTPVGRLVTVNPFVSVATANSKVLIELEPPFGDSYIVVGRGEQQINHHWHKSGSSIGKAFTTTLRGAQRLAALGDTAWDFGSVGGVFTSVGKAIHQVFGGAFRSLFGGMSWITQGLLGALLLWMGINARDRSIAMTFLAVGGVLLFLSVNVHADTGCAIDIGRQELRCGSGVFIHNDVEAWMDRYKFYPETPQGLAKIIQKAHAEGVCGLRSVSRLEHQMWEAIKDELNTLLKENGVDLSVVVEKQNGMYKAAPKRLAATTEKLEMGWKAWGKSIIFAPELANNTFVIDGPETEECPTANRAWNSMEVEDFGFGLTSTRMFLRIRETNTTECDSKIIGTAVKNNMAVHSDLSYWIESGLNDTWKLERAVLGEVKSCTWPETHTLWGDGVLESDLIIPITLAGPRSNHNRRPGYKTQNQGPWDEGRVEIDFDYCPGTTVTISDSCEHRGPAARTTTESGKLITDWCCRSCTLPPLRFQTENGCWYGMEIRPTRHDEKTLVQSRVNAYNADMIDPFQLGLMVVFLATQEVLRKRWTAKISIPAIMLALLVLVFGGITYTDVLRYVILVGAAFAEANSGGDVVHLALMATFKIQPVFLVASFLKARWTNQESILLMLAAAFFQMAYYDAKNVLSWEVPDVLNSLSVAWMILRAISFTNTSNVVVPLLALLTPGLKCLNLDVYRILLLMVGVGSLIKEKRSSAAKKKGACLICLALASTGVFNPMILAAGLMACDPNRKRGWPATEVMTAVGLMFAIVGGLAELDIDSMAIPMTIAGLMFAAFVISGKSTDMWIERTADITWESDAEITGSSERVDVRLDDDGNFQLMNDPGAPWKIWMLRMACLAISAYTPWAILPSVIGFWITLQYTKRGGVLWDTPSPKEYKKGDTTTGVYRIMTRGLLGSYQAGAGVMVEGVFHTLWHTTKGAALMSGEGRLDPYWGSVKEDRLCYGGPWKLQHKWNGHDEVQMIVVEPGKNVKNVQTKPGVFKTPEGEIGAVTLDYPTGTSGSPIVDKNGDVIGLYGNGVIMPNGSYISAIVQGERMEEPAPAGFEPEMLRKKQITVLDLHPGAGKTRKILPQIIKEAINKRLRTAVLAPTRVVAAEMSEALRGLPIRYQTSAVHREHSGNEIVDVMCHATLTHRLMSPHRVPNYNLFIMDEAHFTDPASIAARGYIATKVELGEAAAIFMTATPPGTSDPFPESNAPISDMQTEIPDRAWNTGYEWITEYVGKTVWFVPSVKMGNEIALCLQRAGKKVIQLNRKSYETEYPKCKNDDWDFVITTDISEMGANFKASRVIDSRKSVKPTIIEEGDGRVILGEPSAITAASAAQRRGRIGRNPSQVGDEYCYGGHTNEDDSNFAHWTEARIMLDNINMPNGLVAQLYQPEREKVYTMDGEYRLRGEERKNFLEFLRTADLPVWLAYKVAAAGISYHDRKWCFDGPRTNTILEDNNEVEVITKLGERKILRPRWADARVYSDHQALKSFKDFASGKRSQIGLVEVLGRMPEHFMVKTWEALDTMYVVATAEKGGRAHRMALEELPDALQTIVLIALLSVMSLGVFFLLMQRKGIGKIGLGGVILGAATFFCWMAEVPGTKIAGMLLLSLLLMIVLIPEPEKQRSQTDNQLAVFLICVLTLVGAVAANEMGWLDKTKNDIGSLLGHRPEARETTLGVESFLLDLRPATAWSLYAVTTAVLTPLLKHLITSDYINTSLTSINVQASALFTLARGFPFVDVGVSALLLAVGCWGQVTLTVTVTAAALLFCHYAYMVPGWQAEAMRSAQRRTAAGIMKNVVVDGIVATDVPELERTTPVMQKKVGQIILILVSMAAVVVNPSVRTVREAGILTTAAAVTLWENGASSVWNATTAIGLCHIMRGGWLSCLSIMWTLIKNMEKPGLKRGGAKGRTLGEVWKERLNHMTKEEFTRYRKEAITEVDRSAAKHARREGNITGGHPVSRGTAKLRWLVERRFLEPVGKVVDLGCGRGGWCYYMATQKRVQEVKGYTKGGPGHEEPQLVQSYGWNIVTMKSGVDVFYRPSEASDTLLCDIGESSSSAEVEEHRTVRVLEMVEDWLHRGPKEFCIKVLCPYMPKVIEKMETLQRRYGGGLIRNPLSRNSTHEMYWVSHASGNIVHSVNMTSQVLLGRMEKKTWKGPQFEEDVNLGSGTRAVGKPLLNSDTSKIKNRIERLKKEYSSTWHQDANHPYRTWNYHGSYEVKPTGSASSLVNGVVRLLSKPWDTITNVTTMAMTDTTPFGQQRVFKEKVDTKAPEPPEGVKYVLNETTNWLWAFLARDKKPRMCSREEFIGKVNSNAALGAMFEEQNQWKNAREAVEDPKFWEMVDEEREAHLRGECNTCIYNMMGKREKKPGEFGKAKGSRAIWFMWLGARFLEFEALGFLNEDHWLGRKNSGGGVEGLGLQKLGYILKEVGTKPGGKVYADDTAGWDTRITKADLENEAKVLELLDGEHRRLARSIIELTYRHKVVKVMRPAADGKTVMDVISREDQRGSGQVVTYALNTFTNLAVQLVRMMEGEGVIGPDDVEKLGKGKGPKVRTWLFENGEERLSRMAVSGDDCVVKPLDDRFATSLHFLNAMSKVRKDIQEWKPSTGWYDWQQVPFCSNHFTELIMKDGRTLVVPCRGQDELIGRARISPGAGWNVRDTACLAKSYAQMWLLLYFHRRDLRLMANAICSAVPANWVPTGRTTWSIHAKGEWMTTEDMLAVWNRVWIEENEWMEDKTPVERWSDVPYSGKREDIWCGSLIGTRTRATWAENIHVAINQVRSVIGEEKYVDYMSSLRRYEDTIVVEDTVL

Row | Structure (SMILES) | Activity [1] | inhibition [2] | Activity [3] | Activity (Huh-7 [4]) | inhibition (Trypsin (Homo sapiens)) | inhibition [6] | Ki (Genome polyprotein [8]) | EC50 (dengue virus type 2 [9]) | EC90 (dengue virus type 2 [9]) | Activity [10] | Papp at 5 h, 200 µM [11] | metabolised at 2 h, 0.1 mg/ml [13] | remaining at 2 h, 0.1 mg/ml [14] | EC50 (Genome polyprotein [15]) | inhibition [16] | CC50 at 24 h [17] | inhibition at 12.5 µM (dengue virus type 2 [18]) | other results
1 | NC(=O)c1cccc(NC(=O)[C@@H](NC(=O)c2ccc(Oc3ccccc3)cc2)c2ccc(OCc3ccccc3)cc2)c1 | 15% | 83% | 164 µM | < 20% | inactive | inactive | 6.1 µM | 0.66 µM | 7 µM | 9.5 µM | 2.2 ×10⁻⁶ cm/s | 25% | 70% | 0.73 µM | Active | > 100 µM | 100% | selectivity ratio [5]: > 140; Ki (Genome polyprotein [7]): 5.2 µM; inhibition [12]: Active
2 | NC(=O)c1cccc(NC(=O)[C@@H](NC(=O)c2ccc(C(=O)c3ccccc3)cc2)c2ccc(OCc3ccccc3)cc2)c1 | 8.1% | 76% | 178 µM | < 20% | inactive | inactive | 3.5 µM | 1.1 µM | 4.6 µM | 8.6 µM | 1.8 ×10⁻⁶ cm/s | 25% | 70% | 0.39 µM | Active | > 100 µM | 100% | –
3 | NC(=O)c1cccc(NC(=O)[C@@H](NC(=O)c2ccc(Oc3ccc(Cl)cc3)cc2)c2ccc(OCc3ccccc3)cc2)c1 | – | 86% | – | – | inactive | inactive | – | – | – | – | – | – | – | 0.58 µM | – | 96 µM | – | selectivity ratio [5]: > 140
4 | CCCCCC(=O)N[C@H](C(=O)NCc1ccc(NC(=N)N)cc1)c1ccc(OCc2ccccc2)cc1 | – | – | – | – | – | – | – | – | – | – | – | 25% | – | – | Active | – | – | metabolised at 2 h, 0.1 mg/ml [19]: 40%; half-life at 100 µM [20]: 55 min
5 | NC(=O)c1cccc(NC(=O)[C@@H](NC(=O)c2ccc(Oc3ccc(C(F)(F)F)cc3)cc2)c2ccc(OCc3ccccc3)cc2)c1 | 3.7% | 76% | 188 µM | < 20% | inactive | inactive | 6.3 µM | 0.24 µM | 4.8 µM | 6.9 µM | 1.4 ×10⁻⁶ cm/s | 25% | 70% | 1.2 µM | Active | > 100 µM | 100% | Stabilty [21]: Stable
6 | NC(=O)c1cccc(NC(=O)[C@@H](NC(=O)c2ccc(N3CCOCC3)cc2)c2ccc(OCc3ccccc3)cc2)c1 | 7.1% | 79% | 181 µM | < 20% | inactive | inactive | – | 0.85 µM | 15 µM | 8.1 µM | 1.7 ×10⁻⁶ cm/s | – | – | 2.2 µM | Active | > 100 µM | 96% | metabolised at 2 h, 0.1 mg/ml [19]: 40%; half-life at 100 µM [20]: 27 min; Stabilty ([13]; isolated protein, 2 h): Unstable
7 | NC(=O)c1cccc(NC(=O)[C@@H](NC(=O)c2ccc(-c3ccco3)cc2)c2ccc(OCc3ccccc3)cc2)c1 | 15% | 76% | 169 µM | < 20% | inactive | inactive | – | – | – | 2.1 µM | 0.45 ×10⁻⁶ cm/s | – | – | 1.7 µM | – | > 50 µM | 59% | Activity [22]: Active; Activity [23]: inactive
8 | CCCCCC(=O)N[C@H](C(=O)NCc1ccc(C(N)=O)cc1)c1ccc(OCc2ccccc2)cc1 | – | 66% | – | – | inactive | inactive | – | – | – | – | – | – | – | 6.3 µM | – | > 100 µM | – | inhibition at 10 µM (dengue virus type 2 [24]): 34%; permeability ([11]; pampa, 5 h, 200 µM): Impermeable; Activity (Huh-7 [25]): < 20%
9 | NC(=O)c1cccc(NC(=O)[C@@H](NC(=O)c2ccc(-c3ccc(Cl)cc3)cc2)c2ccc(OCc3ccccc3)cc2)c1 | 5.5% | 78% | 187 µM | < 20% | inactive | inactive | 6.9 µM | 1.6 µM | 4.7 µM | 3.7 µM | 0.7 ×10⁻⁶ cm/s | 25% | 70% | 1.2 µM | Active | > 25 µM | 100% | inhibition [26]: Active; Ki (Genome polyprotein [7]): 4.1 µM; inhibition [12]: Active; Stabilty [21]: Stable
10 | NC(=O)c1ccc(CNC(=O)[C@@H](NC(=O)c2ccc(-c3cccs3)s2)c2ccc(OCc3ccccc3)cc2)cc1 | – | 63% | – | – | inactive | inactive | – | – | – | – | – | – | – | 6.2 µM | – | > 100 µM | – | Activity [22]: Active; Activity [23]: inactive
